ChEMBL document CHEMBL1125741, “Synthesis and anticonvulsant activity of imidooxy derivatives” (J Med Chem, 1991)
Activity calls are given as the source filed them. No cut-off for these calls is given here.

What was measured:
[1] = Time of peak effect (TPE) for activity; format: ADME; set-up: unit not given here
In short: (§1)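 Phase II quantitation, drug given ip. ED50 in the MES or scMet test was taken at the time of peak effect, with the peak time set in MES for some compounds and in scMet for others. Rotorod TD50 was taken at the time of peak neurologic deficit. Values are in mg/kg with 95% confidence limits. Protective index is TD50/ED50.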

[2] = Time of peak effect (TPE) for toxicity; set-up: unit not given here; in short: as §1
[3] = Compound was evaluated for toxic dose at peak neurologic deficit after intraperitoneal administration of the compound.; format: ADME, organism-based, Gallus gallus; settings: chicken, in vivo, ip
In short: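 Mice received compound dissolved or suspended in 30% polyethylene glycol 400 by intraperitoneal injection. Neurological toxicity was scored as failure on the rotorod test. Testing was run through the NINCDS Antiepileptic Drug Development Program.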

[4] = Protective index which is the ratio of TD50 to ED50 of in maximal electroshock test.; format: functional; in short: as §1
[5] = test system: Gallus gallus; test: Toxicity test (number of animals exhibiting toxicity / number of animals tested) at a dose of 30 mg/kg after 6 h; 8/8; format: organism-based; set-up: dose 30 mg/kg; settings: chicken, in vivo
[6] = test system: Gallus gallus; test: Toxicity test (number of animals exhibiting toxicity / number of animals tested) at a dose of 30 mg/kg after 0.25 hr; 0/8; format: organism-based; set-up: dose 30 mg/kg; settings: chicken, in vivo
[7] = test system: Gallus gallus; test: Toxicity test (number of animals exhibiting toxicity / number of animals tested) at a dose of 50 mg/kg after 0.50 hr; 4/8; format: organism-based; set-up: dose 50 mg/kg; settings: chicken, in vivo, 0.5 h
[8] = test system: Gallus gallus; test: Toxicity test (number of animals exhibiting toxicity / number of animals tested) at a dose of 30 mg/kg after 0.50 hr; 0/8; format: organism-based; set-up: dose 30 mg/kg; settings: chicken, in vivo, 0.5 h
[9] = test system: Gallus gallus; test: Subcutaneous pentylenetetrazole test (ScMet) (number of animals protected / number of animals tested) at a dose of 30 mg/kg after 2 hr; 8/8; format: functional
[10] = test system: Gallus gallus; test: Subcutaneous pentylenetetrazole test (ScMet) (number of animals protected / number of animals tested) at a dose of 30 mg/kg after 0.25 hr; 4/8; format: functional
[11] = test system: Gallus gallus; test: Toxicity test (number of animals exhibiting toxicity / number of animals tested) at a dose of 50 mg/kg after 2 hr; 6/8; format: organism-based; set-up: dose 50 mg/kg; settings: chicken, in vivo
[12] = test system: Gallus gallus; test: Toxicity test (number of animals exhibiting toxicity / number of animals tested) at a dose of 30 mg/kg after 1 hr; 1/8; format: organism-based; set-up: dose 30 mg/kg; settings: chicken, in vivo
[13] = test system: Gallus gallus; test: Toxicity test (number of animals exhibiting toxicity / number of animals tested) at a dose of 30 mg/kg after 2 hr; 8/8; format: organism-based; set-up: dose 30 mg/kg; settings: chicken, in vivo
[14] = test system: Gallus gallus; test: Subcutaneous pentylenetetrazole test (ScMet) (number of animals protected / number of animals tested) at a dose of 30 mg/kg after 0.50 hr; 4/8; format: functional
[15] = test system: Gallus gallus; test: Subcutaneous pentylenetetrazole test (ScMet) (number of animals protected / number of animals tested) at a dose of 30 mg/kg after 1 hr; 8/8; format: functional
[16] = test system: Gallus gallus; test: Toxicity test (number of animals exhibiting toxicity / number of animals tested) at a dose of 30 mg/kg after 4 hr; 8/8; format: organism-based; set-up: dose 30 mg/kg; settings: chicken, in vivo
[17] = test system: Gallus gallus; test: Toxicity test (number of animals exhibiting toxicity / number of animals tested) at a dose of 50 mg/kg after 1 hr; 7/8; format: organism-based; set-up: dose 50 mg/kg; settings: chicken, in vivo
[18] = test system: Gallus gallus; test: Anticonvulsant activity by maximal electroshock test at a dose of 100 mg/kg against young chicks after 30 min; 1/3; format: functional
[19] = test system: Gallus gallus; test: Anticonvulsant activity by subcutaneous pentylenetetrazole test at a dose of 300 mg/kg against young chicks after 30 min; 1/1; format: functional
[20] = test system: Gallus gallus; test: Toxicity test (number of animals exhibiting toxicity / number of animals tested) done at a dose 100 mg/kg against young chicks after 4 hr; […]; format: organism-based; set-up: dose 100 mg/kg; settings: chicken, in vivo
[21] = Protective index which is the ratio of TD50 to ED50 of against subcutaneous pentylenetetrazole test; format: functional; in short: as §1
[22] = test system: Gallus gallus; test: Anticonvulsant activity by subcutaneous pentylenetetrazole test at a dose of 300 mg/kg against young chicks after 30 min; 0/0; format: functional
[23] = test system: Gallus gallus; test: Anticonvulsant activity by maximal electroshock test at a dose of 300 mg/kg against young chicks after 30 min; 1/1; format: functional
[24] = test system: Gallus gallus; test: Anticonvulsant activity by subcutaneous pentylenetetrazole test at a dose of 30 mg/kg against young chicks after 4 hr; 1/1; format: functional
[25] = test system: Gallus gallus; test: Anticonvulsant activity by subcutaneous pentylenetetrazole test at a dose of 100 mg/kg against young chicks after 30 min; 1/1; format: functional
[26] = test system: Gallus gallus; test: Anticonvulsant activity by maximal electroshock test at a dose of 30 mg/kg against young chicks after 30 min; 1/1; format: functional
[27] = test system: Gallus gallus; test: Anticonvulsant activity by subcutaneous pentylenetetrazole test at a dose of 30 mg/kg against young chicks after 30 min; 1/1; format: functional
[28] = test system: Gallus gallus; test: Toxicity test (number of animals exhibiting toxicity / number of animals tested) done at a dose 100 mg/kg against young chicks after 4 hr; 4/4; format: organism-based; set-up: dose 100 mg/kg; settings: chicken, in vivo
[29] = test system: Gallus gallus; test: Compound was evaluated for effective dose by subcutaneous pentylenetetrazole test after intraperitoneal administration of the compound; Not Effective; format: functional, organism-based; in short: as §1
[30] = test system: Gallus gallus; test: Anticonvulsant activity by subcutaneous pentylenetetrazole test at a dose of 100 mg/kg against young chicks after 30 min; 0/0; format: functional
[31] = test system: Gallus gallus; test: Toxicity test (number of animals exhibiting toxicity / number of animals tested) done at a dose 100 mg/kg against young chicks after 30 min; 8/8; format: organism-based; set-up: dose 100 mg/kg; settings: chicken, in vivo, 0.5 h
[32] = test system: Gallus gallus; test: Anticonvulsant activity by maximal electroshock test at a dose of 100 mg/kg against young chicks after 30 min; 2/3; format: functional
[33] = test system: Gallus gallus; test: Compound was evaluated for effective dose by maximal electroshock test after intraperitoneal administration of the compound.; format: functional; settings: ip; in short: as §1

CCC1(C)CC(=O)NC1=O (stereo not given) [ETHOSUXIMIDE]
TPE [1]: 0.5
TPE [2]: 0.5

O=C1CC2(CCCC2)C(=O)N1OCc1ccccc1
TPE [1]: 0.25
TD50 [3]: > 500 mg/kg
PI [4]: 4.5
TPE [2]: 4

C=C(CON1C(=O)CCC1=O)C(=O)OC
No. of animals protected/animals tested [5]: 8
No. of animals protected/animals tested [6]: 0
No. of animals protected/animals tested [7]: 4
No. of animals protected/animals tested [8]: 0
No. of animals protected/animals tested [9]: 8
No. of animals protected/animals tested [10]: 4
No. of animals protected/animals tested [11]: 6
No. of animals protected/animals tested [12]: 1
No. of animals protected/animals tested [13]: 8
No. of animals protected/animals tested [14]: 4
No. of animals protected/animals tested [15]: 8
No. of animals protected/animals tested [16]: 8
No. of animals protected/animals tested [17]: 7

CCOC(=O)ON1C(=O)CCC1=O
No. of animals protected/animals tested [18]: 1
No. of animals protected/animals tested [19]: 1
No. of animals protected/animals tested [20]: 4

CCCC(CCC)C(=O)O [VALPROIC ACID]
TPE [1]: 0.25
PI [21]: 2.87
PI [4]: 1.57
TPE [2]: 0.25

O=C1c2cccc3cccc(c23)C(=O)N1[O-].[Na+]
TPE [1]: 0.25
PI [21]: 0.84
TPE [2]: 4

C=C(CON1C(=O)c2ccccc2C1=O)C(=O)OC
TPE [1]: 1
No. of animals protected/animals tested [22]: 0
PI [21]: 0.72
TPE [2]: 4
No. of animals protected/animals tested [23]: 1
No. of animals protected/animals tested [24]: 1
No. of animals protected/animals tested [25]: 1
No. of animals protected/animals tested [26]: 1
No. of animals protected/animals tested [27]: 1
No. of animals protected/animals tested [28]: 4

O=C1NC(=O)C(c2ccccc2)(c2ccccc2)N1 [PHENYTOIN]
TPE [1]: 2
TPE [2]: 2
ED50 [29]: inactive

CCC1(c2ccccc2)C(=O)NC(=O)NC1=O [PHENOBARBITAL]
TPE [1]: 1
TPE [2]: 0.5

O=C1c2ccccc2C(=O)N1O
TPE [1]: 0.25
No. of animals protected/animals tested [30]: 0
PI [4]: 0.99
No. of animals protected/animals tested [31]: 8
TPE [2]: 0.25
No. of animals protected/animals tested [32]: 2
No. of animals protected/animals tested [28]: 4
ED50 [33]: 95.4 mg/kg

NC(=O)N1c2ccccc2C=Cc2ccccc21 [CARBAMAZEPINE]
TPE [1]: 0.25
TPE [2]: 0.25
ED50 [29]: inactive
